Data taken from PMC9116722 (Cancer chemotherapy and pharmacology, 2022).

Assays:
γ-H2AX = experiment: Nuclear γ-H2AX staining in tumor biopsies; type: in vivo, human; conditions: 10 cases, 4 pre-post biopsy pairs, DL8
PARP 1/2 = conditions: paired tumor biopsies and PBMCs, 3–6 hours after 25- or 50-mg dose ref 10; cited from earlier work
[1] = Non-compartmental pharmacokinetics; type: in vivo, human
Procedure, shortened: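 Patients took oral drug twice daily, continuously, at 50–500 mg BID. Plasma parent drug and active metabolite M8 were measured by a validated assay. Parameters were derived non-compartmentally on day 1 and reported as geometric mean (SD). Accumulation indices for Cmax and AUC0–8 were compared with theoretical values from D1 half-lives. Dose proportionality was tested on day-1 Cmax and AUC0-inf (95% CI of coefficient including 1).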

[2] = geometric mean (standard deviation)

C[C@]1(c2nc3c(C(N)=O)cccc3[nH]2)CCCN1 [veliparib]
treatment-induced change in nuclear γ-H2AX staining (γ-H2AX): minimal treatment-induced changes without consistent direction
PARP 1/2 inhibition (PARP 1/2): > 90%
PK dose dependence ([1]; 50-500 mg BID): linear with dose
theoretical accumulation index ([1]; calculated from D1 half-lives, geometric mean (SD)): 1.34 (1.12)
accumulation index for AUC0–8 [1, 2]: 1.30 (1.29)
accumulation index for Cmax [1, 2]: 1.24 (1.37)
Vd/F ([1]; human, in vivo, oral): 123 L
Cl/F ([1]; non-compartmental, current study): 15.9 (1.40) L/h
